Activity calls are given as the source filed them. No cut-off for these calls is given here.
Assays:
[1] = biological target: Botulinum neurotoxin type A (Clostridium botulinum) (UniProt P0DPI0); experiment: Inhibition of protease activity of recombinant full-length Clostridium botulinum BoNT/A light chain at 20 uM after 5 mins by HPLC-based assay
Summary of the method: (§1)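 Full-length recombinant BoNT/A LC (110-140 nM) with 0.8 mM SNAP-25 17-mer peptide in 50 mM HEPES pH 7.3. Compound was added from DMSO stock without preincubation, then LC, 5 min at 37°C. TFA stop, reverse-phase HPLC. Percent inhibition came from substrate cleaved with versus without compound; the 20 µM data are means ± SD of two independent assays.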

[2] = biological target: Botulinum neurotoxin type A (Clostridium botulinum) (UniProt P0DPI0); experiment: Inhibition of protease activity of recombinant full-length Clostridium botulinum BoNT/A light chain at 200 uM after 5 mins by HPLC-based assay; summary of the method: as §1
[3] = biological target: Botulinum neurotoxin type A (Clostridium botulinum) (UniProt P0DPI0); experiment: Inhibition of Clostridium botulinum BoNT/A light chain-mediated SNAP-25 cleavage in mouse Neuro2a cells at 15 uM after 30 mins by Western blotting; assay type: cell-based
[4] = Inhibition of zinc carboxypeptidase A at up to 20 uM
Summary of the method: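 Carboxypeptidase A kit plate assay: CPA with compounds from DMSO at various concentrations, 5 min at 25°C, then stop solution and absorbance read at 350 nm. Percent inhibition was taken versus CPA with DMSO; potato tuber CPA inhibitor served as control. Two independent determinations, each in triplicate.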

[5] = biological target: Botulinum neurotoxin type A (Clostridium botulinum) (UniProt P0DPI0); experiment: Inhibition of Clostridium botulinum BoNT/A-mediated neuromuscular block in CD1 mouse phrenic nerve hemidiaphragm assessed as time required to 50% loss of twitch tension at 10 uM after 15 to 20 mins
[6] = biological target: T1, Botulinum neurotoxin type B (Clostridium botulinum) (UniProt P10844); experiment: Inhibition of protease activity of recombinant full-length Clostridium botulinum BoNT/B light chain at 20 uM after 5 mins by HPLC-based assay
T1 sequence (whole entry): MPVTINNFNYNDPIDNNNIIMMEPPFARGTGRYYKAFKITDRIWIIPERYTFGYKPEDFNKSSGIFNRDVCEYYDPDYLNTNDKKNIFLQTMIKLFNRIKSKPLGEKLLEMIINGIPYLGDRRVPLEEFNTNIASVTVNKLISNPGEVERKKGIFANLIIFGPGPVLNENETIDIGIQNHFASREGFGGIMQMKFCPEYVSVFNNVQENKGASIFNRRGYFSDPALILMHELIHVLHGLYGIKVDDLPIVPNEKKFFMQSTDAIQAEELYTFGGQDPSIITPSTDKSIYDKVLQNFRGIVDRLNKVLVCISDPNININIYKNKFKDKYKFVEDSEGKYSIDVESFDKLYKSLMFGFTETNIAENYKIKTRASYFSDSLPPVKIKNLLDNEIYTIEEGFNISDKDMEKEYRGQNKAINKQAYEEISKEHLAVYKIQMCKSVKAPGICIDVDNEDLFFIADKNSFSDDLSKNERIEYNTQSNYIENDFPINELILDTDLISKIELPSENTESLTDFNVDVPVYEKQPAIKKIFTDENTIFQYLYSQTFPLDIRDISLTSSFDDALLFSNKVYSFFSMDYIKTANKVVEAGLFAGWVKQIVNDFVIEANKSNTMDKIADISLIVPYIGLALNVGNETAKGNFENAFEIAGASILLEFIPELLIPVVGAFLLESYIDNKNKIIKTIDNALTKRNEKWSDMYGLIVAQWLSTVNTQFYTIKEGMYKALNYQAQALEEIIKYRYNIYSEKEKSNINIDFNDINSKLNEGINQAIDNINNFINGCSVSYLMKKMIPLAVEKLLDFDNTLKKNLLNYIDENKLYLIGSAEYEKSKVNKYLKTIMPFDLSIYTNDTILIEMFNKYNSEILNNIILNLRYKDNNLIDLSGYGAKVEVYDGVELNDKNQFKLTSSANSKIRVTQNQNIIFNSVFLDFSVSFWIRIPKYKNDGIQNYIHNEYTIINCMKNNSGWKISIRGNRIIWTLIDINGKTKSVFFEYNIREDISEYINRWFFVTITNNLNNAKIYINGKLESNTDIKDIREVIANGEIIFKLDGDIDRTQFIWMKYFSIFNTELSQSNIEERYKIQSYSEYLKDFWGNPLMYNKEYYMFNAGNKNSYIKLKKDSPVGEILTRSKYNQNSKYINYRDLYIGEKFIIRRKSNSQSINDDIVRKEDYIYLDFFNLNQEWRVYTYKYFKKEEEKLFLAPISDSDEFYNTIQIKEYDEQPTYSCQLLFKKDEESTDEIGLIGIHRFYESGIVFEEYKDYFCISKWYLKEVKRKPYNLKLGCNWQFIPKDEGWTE
Summary of the method: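 Recombinant BoNT/B LC (30-40 nM) with 0.4 mM 35-mer human VAMP-2 (60-94) peptide, 1 mM DTT, 50 mM HEPES pH 7.3. Compound was added at 20 µM final without preincubation, then 5 min at 37°C. TFA stop, reverse-phase HPLC quantification of cleavage. Means ± SD of two independent assays.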

[7] = biological target: T2, Botulinum neurotoxin type A (Clostridium botulinum, UniProt P0DPI0); experiment: Inhibition of protease activity of recombinant full-length Clostridium botulinum BoNT/A light chain after 5 mins by HPLC-based assay
T2 sequence (P0DPI0 2-448 limits assumed): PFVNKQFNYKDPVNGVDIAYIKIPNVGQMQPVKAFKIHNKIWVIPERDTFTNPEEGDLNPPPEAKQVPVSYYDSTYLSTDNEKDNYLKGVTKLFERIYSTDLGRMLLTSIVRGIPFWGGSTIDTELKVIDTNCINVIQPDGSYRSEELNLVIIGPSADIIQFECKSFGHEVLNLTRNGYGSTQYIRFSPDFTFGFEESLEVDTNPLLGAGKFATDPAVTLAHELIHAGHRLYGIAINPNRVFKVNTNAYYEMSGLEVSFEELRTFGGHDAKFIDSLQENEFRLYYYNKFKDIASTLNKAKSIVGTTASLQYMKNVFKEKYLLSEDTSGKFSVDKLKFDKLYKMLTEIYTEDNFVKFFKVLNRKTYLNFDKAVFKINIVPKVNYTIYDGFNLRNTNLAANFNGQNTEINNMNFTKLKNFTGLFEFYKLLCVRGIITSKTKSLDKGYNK
Summary of the method: (§2)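 Recombinant BoNT/A light chain, full-length at 140 nM or truncated (residues 1-425) at 620 nM final, with 0.8 mM 17-mer SNAP-25 (187-203) peptide in 50 mM HEPES pH 7.3. Inhibitor was added from DMSO at nine concentrations, then 5 min at 37°C. Stopped with 0.7% TFA, cleavage quantified by reverse-phase HPLC, and IC50 derived by log-probit analysis.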

[8] = biological target: Botulinum neurotoxin type A (Clostridium botulinum) (UniProt P0DPI0); experiment: Inhibition of Clostridium botulinum BoNT/A light chain-mediated SNAP-25 cleavage in mouse Neuro2a cells at 10 uM after 30 mins by Western blotting; assay type: cell-based
[9] = biological target: T2, Botulinum neurotoxin type A; experiment: Inhibition of protease activity of recombinant Clostridium botulinum BoNT/A (1 to 425) light chain after 5 mins by HPLC-based assay; summary of the method: as §2
[10] = biological target: Botulinum neurotoxin type A (Clostridium botulinum) (UniProt P0DPI0); experiment: Inhibition of Clostridium botulinum BoNT/A-mediated neuromuscular block in CD1 mouse phrenic nerve hemidiaphragm assessed as time required to 50% loss of twitch tension at 20 uM after 15 to 20 mins
[11] = biological target: Botulinum neurotoxin type A (Clostridium botulinum) (UniProt P0DPI0); experiment: Inhibition of Clostridium botulinum BoNT/A-mediated neuromuscular block in CD1 mouse phrenic nerve hemidiaphragm assessed as time required to 50% loss of twitch tension at 5 uM after 15 to 20 mins
[12] = biological target: T2, Botulinum neurotoxin type A; experiment: Binding affinity to Clostridium botulinum BoNT/A
[13] = biological target: Botulinum neurotoxin type A (Clostridium botulinum) (UniProt P0DPI0); experiment: Inhibition of Clostridium botulinum BoNT/A-mediated neuromuscular block in CD1 mouse phrenic nerve hemidiaphragm assessed as time required to 50% loss of twitch tension at 0.5 uM after 15 to 20 mins
[14] = Cytotoxicity against mouse Neuro2a cells at >= 10 uM; assay type: cell-based; conditions: n2a

Botulinum neurotoxin type A (Clostridium botulinum), sequence (P0DPI0 2-448 limits assumed): as above

Molecule	inhibition [1] [%]	inhibition [2] [%]	Activity [3]	Activity [4]	inhibition [6] [%]	IC50 [7] [nM]	inhibition [8]	IC50 [9] [nM]	further results
CC(CO)(Nc1ccc([N+](=O)[O-])cc1[N+](=O)[O-])C(=O)O (racemic)	29	65							
Oc1c(C(Nc2cccnc2)c2ccccc2F)ccc2cccnc12 (racemic)		92.8	Active	inactive	16.8	3900	68%	2400	TIME [5]: 4.68 h
Oc1c(C(Nc2cccc3cccnc23)c2ccccc2)ccc2cccnc12 (racemic)		91.9	Active	inactive	6.9	3200	66%	3900	TIME [10]: 1.09 h
O=[N+]([O-])c1ccc(NCCNc2ccc([N+](=O)[O-])cc2)cc1	44	80							
Cc1ccc([N+](=O)[O-])cc1NC(=O)NNC(=O)CNC(=O)NCc1ccco1	52	75							
Cc1ccc(NC(=O)/C(CC(=O)c2sc(Nc3ccccc3Cl)nc2C)=N/Nc2ccc([N+](=O)[O-])cc2[N+](=O)[O-])c(C)c1	51	85							
Oc1c(C(Nc2cccnc2)c2ccc(C(F)(F)F)cc2)ccc2cccnc12 (racemic)		92.7	Active	inactive	30.2	4700	Active	5000	TIME [11]: 3.6 h
Oc1c(C(Nc2ccccn2)c2ccccc2)ccc2cccnc12 (racemic)			Active	inactive	8.8	1600	Active	1500	TIME [5]: 4.44 h
O=C1c2ccccc2C(=O)N1CNc1ccccc1/C(=N/Nc1ccc([N+](=O)[O-])cc1[N+](=O)[O-])c1ccccc1	49	82							
Ac-CRATKML-NH2									Ki [12]: 1900 nM; Activity [10]: inactive; TIME [10]: 0.878 h
CCOc1ccc(C(Nc2cccnc2)c2cc(Cl)c3cccnc3c2O)cc1 (racemic)		96.2	Active	inactive	31.2	2100	Active	1600	TIME [13]: 4.52 h
O=[N+]([O-])c1ccc(NC(c2ccccc2)c2ccc3cccnc3c2O)cc1 (racemic)	52	87							Activity [14]: Toxic
O=[N+]([O-])c1cccc(CN(Cc2cccc([N+](=O)[O-])c2O)c2ccccc2)c1O	37	75							

From ChEMBL document CHEMBL1687736, “Identification and biochemical characterization of small-molecule inhibitors of Clostridium botulinum neurotoxin serotype A” (Antimicrob Agents Chemother, 2009)
